This is an account of results in ChEMBL document CHEMBL2203145, “Synthesis and structure-activity relationships of tri-substituted thiazoles as RAGE antagonists for the treatment of Alzheimer's disease” (Bioorg Med Chem Lett, 2012).

Test [1] concerns the target Advanced glycosylation end product-specific receptor (Mus musculus) (UniProt Q62151). Put plainly: Antagonist activity at RAGE overexpressed in mouse bEND.3 cells assessed as inhibition of FITC-amyloid beta 42 transport across blood-brain barrier at 10 uM by fluorescence assay. The format is functional, cell-based. The essentials:
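RAGE-overexpressing bEND.3 cells grown 3–4 days to confluence on inserts to form a tight-junction barrier; TEER taken as resistance minus blank-insert resistance, times insert area. Aβ transport across the monolayer measured with compound at 10 µM; reported as % inhibition.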

Test [2] has as its target T1, Advanced glycosylation end product-specific receptor (Homo sapiens, UniProt Q15109). The test can be described thus: Antagonist activity at human biotinylated RAGE assessed as inhibition of amyloid beta binding at 10 uM after 60 mins by ELISA. The essentials:
(§1)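 Biotinylated protein with Aβ in BSA-containing buffer incubated on a streptavidin-coated plate for 60 min at ambient temperature, then washed with TBS-T. Bound Aβ detected with HRP-conjugated 4G8 antibody (1:1000, TBS-T with 2.5% BSA) for 60 min at ambient temperature. Developed with TMB, stopped with sulfuric acid, absorbance read at 450 nm.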
For orientation: ELISA stands for enzyme-linked immunosorbent assay.

Test [3] concerns the target T1, Advanced glycosylation end product-specific receptor. The test can be described thus: Antagonist activity at human biotinylated RAGE assessed as inhibition of amyloid beta binding after 60 mins by ELISA. The essentials: as §1
Test [4] has the same target. Put plainly: Antagonist activity at RAGE transfected in CHO cells assessed as inhibition of amyloid beta 42-induced NFkappaB activation at 1 uM after 18 hrs by luciferase reporter gene assay. It counts as functional, cell-based. The essentials:
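CHO-NF-κB-luciferase cells at 20,000 cells/well in Opti-MEM, incubated overnight, then treated with compound (1 µM) for 18 h at 37 °C with or without 5 µM Aβ42. Cells lysed in passive lysis buffer, lysate mixed with luciferase substrate, relative light units read on a luminometer.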

pIC50: −log10 of the molar value.

T1 sequence (Q15109 whole entry): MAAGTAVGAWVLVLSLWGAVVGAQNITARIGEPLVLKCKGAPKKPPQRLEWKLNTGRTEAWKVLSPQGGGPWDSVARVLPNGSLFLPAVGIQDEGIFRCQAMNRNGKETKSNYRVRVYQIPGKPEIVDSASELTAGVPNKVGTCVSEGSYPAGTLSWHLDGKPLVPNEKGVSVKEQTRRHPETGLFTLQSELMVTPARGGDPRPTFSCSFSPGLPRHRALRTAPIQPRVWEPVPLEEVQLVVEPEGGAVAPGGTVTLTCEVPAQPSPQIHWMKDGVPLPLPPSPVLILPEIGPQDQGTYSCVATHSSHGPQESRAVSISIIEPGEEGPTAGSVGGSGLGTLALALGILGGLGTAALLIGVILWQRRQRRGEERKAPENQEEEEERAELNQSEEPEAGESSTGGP
Sequence of Advanced glycosylation end product-specific receptor (Mus musculus) (Q62151 whole entry): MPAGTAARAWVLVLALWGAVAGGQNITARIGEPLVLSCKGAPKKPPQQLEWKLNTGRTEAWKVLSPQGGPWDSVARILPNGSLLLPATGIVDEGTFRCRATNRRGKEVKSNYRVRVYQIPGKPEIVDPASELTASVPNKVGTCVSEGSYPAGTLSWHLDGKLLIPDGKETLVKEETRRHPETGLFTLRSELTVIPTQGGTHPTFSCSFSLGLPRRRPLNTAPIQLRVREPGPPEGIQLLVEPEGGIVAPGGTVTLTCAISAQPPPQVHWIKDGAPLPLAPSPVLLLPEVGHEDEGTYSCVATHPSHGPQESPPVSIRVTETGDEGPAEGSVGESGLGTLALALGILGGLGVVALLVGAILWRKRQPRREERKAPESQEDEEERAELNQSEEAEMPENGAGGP

In general, inhibition refers to the drop in the measured response relative to a control, in per cent. What is called pIC50 is the negative decadic logarithm of the IC50, by convention in mol/L. Consider `CCCCc1sc(-c2ccc(Oc3ccc(Cl)cc3)cc2)nc1-c1ccc(OCC2CCCN(CC)C2)cc1` (stereo unspecified), for which the inhibition in test [1] was 68.3%; in test [2], 55.9%. In addition, the pIC50 in test [3] is 5.72.
Regarding `CCCCc1sc(-c2ccc(OCCN3CCCCC3)cc2)nc1-c1ccc(Oc2ccc(Cl)cc2)cc1`, the inhibition is 55.3% in test [1], 60.1% in test [2] and 13.5% in test [4]. Moreover, the pIC50 in test [3] is 5.98.
For `CCCCc1sc(-c2ccc(OCCCN3CCCC3)cc2)nc1-c1ccc(Oc2ccc(Cl)cc2)cc1`, in test [2], the inhibition was found to be 47.8%.
Turning to `CCCCc1nc(-c2ccc(Oc3ccc(Cl)cc3)cc2)sc1-c1ccc(OCCCN(CC)CC)cc1`, the inhibition in test [1] stood at 63.5%; in test [2], 57.1%; in test [4], 10.3%. Besides, the negative-log IC50 (pIC50) in test [3] is 5.70.
On to `CCCCc1nc(-c2ccc(OCCCN(CC)CC)cc2)sc1-c1ccc(Oc2ccc(Cl)cc2)cc1`, for which the inhibition in test [2] was 49.6%.
For `CCCCc1sc(-c2ccc(Oc3ccc(Cl)cc3)cc2)nc1-c1ccc(O)cc1`, in test [2], the inhibition is 0.2%.
Turning to `CCCCc1sc(-c2ccc(OCCCN3CCN(C)CC3)cc2)nc1-c1ccc(Oc2ccc(Cl)cc2)cc1`, the inhibition in test [1] turned out to be 64.3%; in test [2], 59.2%; in test [4], 3.1%. Moreover, the pIC50 in test [3] is 5.91.
Consider `CCCCc1nc(-c2ccc(OCC3CCCN(CC)C3)cc2)sc1-c1ccc(Oc2ccc(Cl)cc2)cc1` (stereo unspecified), for which the inhibition in test [2] turned out to be 47.7%.
As for `CCCCc1sc(Nc2ccc(OCCCN(CC)CC)cc2)nc1-c1ccc(Oc2ccc(Cl)cc2)cc1`, the inhibition in test [2] worked out at 60.9%. Besides, the pIC50 in test [3] is 6.26.
Take `CCCCc1sc(C(=O)Nc2ccc(OCCCN(CC)CC)cc2)nc1-c1ccc(Oc2ccc(Cl)cc2)cc1`: in test [2], the inhibition was 48.1%.
As to `CCCCc1sc(-c2ccc(OCCCN3CCOCC3)cc2)nc1-c1ccc(Oc2ccc(Cl)cc2)cc1`, the inhibition in test [2] was found to be 40.6%.
For the molecule `CCCCc1sc(-c2ccc(OCCCN(C)C)cc2)nc1-c1ccc(Oc2ccc(Cl)cc2)cc1`, in test [2], the inhibition was determined as 46.2%.
As to `CCCCc1sc(-c2ccc(OCCN(C)C)cc2)nc1-c1ccc(Oc2ccc(Cl)cc2)cc1`, the inhibition in test [1] stood at 66.6%; in test [2], 51.8%; in test [4] it was 2.1%. Further, the pIC50 in test [3] was 5.50.
In the same order, the values of `CCCCc1sc(-c2ccc(OCCN3CCN(C)CC3)cc2)nc1-c1ccc(Oc2ccc(Cl)cc2)cc1` are 68.6%, 54.7%, 17.2% and 5.92.
For `CCCCc1nc(-c2ccc(Oc3ccc(Cl)cc3)cc2)sc1-c1ccc(OCC2CCCN(CC)C2)cc1` (stereo unspecified) the same measures were 61.5%, 53.9%, 4.9% and 5.94.
As to `CCCCc1sc(NC(=O)c2ccc(OCCCN(CC)CC)cc2)nc1-c1ccc(Oc2ccc(Cl)cc2)cc1`, the inhibition in test [2] worked out at 60.2%. Besides, the pIC50 in test [3] is 5.25.
As for `CCCCc1sc(-c2ccc(OCCN3CCCC3)cc2)nc1-c1ccc(Oc2ccc(Cl)cc2)cc1`, the inhibition in test [1] is 39.5%; in test [2] it was 64.2%; in test [4], 2.5%. In test [3], the negative-log IC50 (pIC50) was 6.04.
On to `CCCCc1sc(-c2ccc(OCCN3CCOCC3)cc2)nc1-c1ccc(Oc2ccc(Cl)cc2)cc1`, for which the inhibition in test [2] stood at 22.9%.
Take `CCCCc1sc(-c2ccc(OCCN(CC)CC)cc2)nc1-c1ccc(Oc2ccc(Cl)cc2)cc1`: the inhibition came to 55.1% in test [2] and 11.3% in test [4]. For the same molecule, the negative-log IC50 (pIC50) in test [3] was 5.80.
`CCCCc1sc(-c2ccc(Oc3ccc(Cl)cc3)cc2)nc1-c1ccc(OCCCN(CC)CC)cc1`: the inhibition in test [1] is 71.7%; in test [2], 57%. For the same molecule, in test [3], the negative-log IC50 (pIC50) was 5.95.
Consider `CCCCc1sc(-c2ccc(OCC3CCCN(CC)C3)cc2)nc1-c1ccc(Oc2ccc(Cl)cc2)cc1` (stereo unspecified), for which the inhibition worked out at 77.5% in test [1], 58% in test [2] and 3% in test [4]. For the same molecule, in test [3], the negative-log IC50 (pIC50) was 6.18.
As for `CCCCc1sc(-c2ccc(OCCCN(CC)CC)cc2)nc1-c1ccc(Oc2ccc(Cl)cc2)cc1`, the inhibition is 73.3% in test [1] and 58.9% in test [2]. Also, the pIC50 in test [3] is 5.76.
Consider `CCCCc1sc(-c2ccc(OCCCN3CCCCC3)cc2)nc1-c1ccc(Oc2ccc(Cl)cc2)cc1`, for which the inhibition in test [1] was 64.3%; in test [2], 59.2%; in test [4] it was 11.7%. In addition, in test [3], the negative-log IC50 (pIC50) is 5.74.
As to `CCCCc1sc(-c2ccc(Oc3ccc(Cl)cc3)cc2)nc1-c1ccc(OCc2ccccc2)cc1`, the inhibition in test [2] was 2.4%.
